SIAE primary: inhibitors of human sialic acid acetylesterase SIAE; hit rate 0.69% among 370,000; inhibition, % at 9.66 µM; Q9HAT2; SIAE FP-Rh probe binding, fluorescence polarization;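 active means inhibition above a cutoff: mean of compounds within the control limits plus 3 SD of those, cut at about 17% in these data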
rCAG RNA binder: binds r(CAG) RNA repeats; r(CAG) RNA repeat, TO-PRO-1 dye displacement fluorescence; inhibition, % at 3 µM; hit rate 1.3% among 370,000;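 active means inhibition above the plate cutoff, the mean of all test compounds on that plate plus 3 SD, cut at about 35% in these data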;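 further: higher means more dye released from RNA so lower well fluorescence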
PRMT1 inh: inhibitors of human PRMT1; Q99873; recombinant PRMT1, activity-based probe fluorescence polarization; inhibition, % at 2.79 µM; hit rate 1.3% among 370,000;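 active means inhibition above about 21% made by adding two undisclosed values, limit read from the data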
HTRA1 inh: inhibitors of human serine peptidase HTRA1; Q92743; recombinant HTRA1, FP-rhodamine activity-based probe, fluorescence polarization; inhibition, % at 5.96 µM; hit rate 0.5% among 340,000; AID 504803; in the data active means inhibition above about 36%
Target sequence (Q92743 whole entry, looked up): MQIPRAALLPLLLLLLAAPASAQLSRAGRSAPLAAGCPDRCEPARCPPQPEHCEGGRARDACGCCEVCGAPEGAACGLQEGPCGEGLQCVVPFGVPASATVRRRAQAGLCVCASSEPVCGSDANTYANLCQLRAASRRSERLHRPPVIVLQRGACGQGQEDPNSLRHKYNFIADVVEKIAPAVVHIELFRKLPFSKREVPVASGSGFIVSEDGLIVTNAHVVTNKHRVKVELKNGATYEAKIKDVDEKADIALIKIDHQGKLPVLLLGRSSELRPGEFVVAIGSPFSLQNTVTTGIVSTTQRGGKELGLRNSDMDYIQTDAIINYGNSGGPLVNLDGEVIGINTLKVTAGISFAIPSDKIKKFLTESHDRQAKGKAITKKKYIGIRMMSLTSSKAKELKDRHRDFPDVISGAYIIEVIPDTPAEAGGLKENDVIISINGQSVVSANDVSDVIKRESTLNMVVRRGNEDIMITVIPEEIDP
mABHD4 FP: ABHD4 (mouse) inhibition, primary FP screen; hit rate 0.54% among 370,000; Q8VD66; purified mABHD4, FP-Rh probe fluorescence polarization; inhibition, % at 8.92 µM;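 active means inhibition exceeding the mean over every tested compound plus 3 SD, cut at about 30% in these data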
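Doses – 8.92 µM, single dose · Material – wild-type mouse ABHD4 protein · Replication – single well per compound (singlicate) · Measure – percent inhibition of probe binding, normalized to plate controls · Schedule – 45 min compound pre-incubation plus 60 min probe step, 25 °C · Detection – fluorescence polarization with parallel and perpendicular emission, 525/598 nm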
PRMT1 confirm: PRMT1 (human) inhibition, FP confirmation; inhibition, % at 2.79 µM; AID 687036; recombinant His-PRMT1, activity-based probe fluorescence polarization; hit rate 42% among 3,300; shares compounds with PRMT1 inh;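 active means mean inhibition across replicates above the hit cutoff derived for the earlier primary screen, cut at about 22% in these data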
Each line names hits and unclear results; the compound was inactive in the other large screens (follow-up assays come after a bar, where shown). Sampled rows, rich in hits. Any-hit rate of the full collection: about 3.3%.

CCN=C1NC(CCc2ccccc2)C(C(=O)OC)=C(C)N1Cc1ccc(C(F)(F)F)cc1 (stereo not drawn)	none (no result: HTRA1 inh)
O=C(C(=O)N1CCC(CNS(=O)(=O)c2ccc(C(F)(F)F)cc2)CC1)c1cccs1	none (no result: HTRA1 inh)
Cc1ccccc1CSCC1Nc2ccc(C(=O)NCCc3ccccc3)cc2NC1=O (stereo not drawn)	PRMT1 inh 49 | PRMT1 confirm 65
N#Cc1cc2c(nc1SCc1ccncc1)CCC2	PRMT1 inh 38 | PRMT1 confirm inactive
CC(C)OCCCNC(=S)Nc1ccc(S(N)(=O)=O)cc1	PRMT1 inh 40 | PRMT1 confirm 58
Cc1ccc(S(=O)(=O)CC(=O)N2CCN(c3ccc(F)cc3)CC2)cc1	none
CCOC(=O)CC[C@@H]1CC[C@]2(CCCN(Cc3nccn3C)C2)O1	none (no result: HTRA1 inh)
CC(=O)N1CCN(c2nc(N)c(C#N)c(CC#N)c2C#N)CC1	PRMT1 inh 28.7 | PRMT1 confirm inactive
O=c1sc(/C=N/Nc2ccccc2)c(Cl)n1Cc1ccccc1	PRMT1 inh 59 | PRMT1 confirm inactive
O=C(O)c1cccc(N2C(=O)C=CC2=O)c1	PRMT1 inh 59 | PRMT1 confirm 84
O=[n+]1c2c(n([O-])c3ccccc31)CCCC2	PRMT1 inh 76 | PRMT1 confirm inactive
CCS(=O)(=O)c1ccc(O)c(NC(=O)COc2ccc(OC)cc2)c1	none
CCc1ccc(S(=O)(=O)Nc2cc3c(cc2C)n(C)c(=O)n3C)cc1	none
O=c1cc(-c2ccccc2)oc2ccc3ccccc3c12	none
COC(=O)[C@]12C[C@H](CC(=O)N3CCSCC3)C(=O)N(Cc3ccco3)C1=C[C@H](C1CCCC1)O[C@@H]2C	none (no result: HTRA1 inh)
COc1ccc2cc(C3CC(c4ccco4)=NN3S(C)(=O)=O)c(Cl)nc2c1 (stereo not drawn)	PRMT1 inh 25.4 | PRMT1 confirm inactive
Nc1c(C(=O)N/N=C/c2cccnc2)oc2nc(-c3ccco3)cc(-c3ccco3)c12	PRMT1 inh 45.7 (no result: HTRA1 inh) | PRMT1 confirm inactive
CC(NCC(=O)Nc1cc(S(=O)(=O)N2CCOCC2)ccc1Cl)c1ccc(Cl)cc1Cl (stereo not drawn)	none
CC(=O)c1sc2nsc(SCCN3CCCC3)c2c1N	PRMT1 inh 35 | PRMT1 confirm inactive
Nc1c(-c2ccccc2)nc2ncccn12	none (no result: HTRA1 inh)
COc1ccc(CCN2C(=O)CC(NCCc3ccc(S(N)(=O)=O)cc3)C2=O)cc1OC (stereo not drawn)	PRMT1 inh 42 | PRMT1 confirm inactive
CCN1C(=O)/C(=C/c2ccc(C)o2)N(C)C1=S	PRMT1 inh 45.1 | PRMT1 confirm inactive
O=C(CSc1ccc(Br)cc1)NC1CCS(=O)(=O)C1 (stereo not drawn)	none
CC1=C(C(=O)Nc2ccccc2)C(c2ccc(O)cc2)N2C(=O)CSC2=N1 (stereo not drawn)	PRMT1 inh 26 | PRMT1 confirm 29
COc1ccc(CCN2C(=O)C=CC2=O)cc1OC	PRMT1 inh 89 | PRMT1 confirm 84
CCCCCCc1c[nH]c2ccc(O)c(-c3ccccc3)c12	none (no result: HTRA1 inh)
CN1CCc2nc(SCC(=O)Nc3cccc(F)c3)c(C#N)c(-c3cccs3)c2C1	PRMT1 inh 65.4 | PRMT1 confirm 23.2
N#CC1=C2N=C(N)c3ccccc3N2C2=C(C(=O)CCC2)C1c1ccc(F)cc1 (stereo not drawn)	none
c1ccc2[nH]c3cc4ncnc4cc3nc2c1	PRMT1 inh 59 | PRMT1 confirm 61
C/C(=N\NC(=O)CN1CCN(c2ccc(F)cc2)CC1)c1ccco1	none
O=C(O)c1cc(-c2ccc(Cl)cc2)n(-c2ccc(Cl)cc2)n1	none
CC1(C(=O)NS(=O)(=O)c2ccc(Br)cc2)CCN1C(=O)CCc1ccccc1 (stereo not drawn)	none (no result: HTRA1 inh)
O=C(O)c1ccccc1Nc1ccccc1	none
COc1ccc(CCNC(=O)CCNC(=O)c2ccccc2Cl)cc1	none
O=C1CC(NCc2ccc3c(c2)OCO3)C(=O)N1Cc1ccc2c(c1)OCO2 (stereo not drawn)	PRMT1 inh 55.8 | PRMT1 confirm inactive
Cc1ccc(C2CC2c2n[nH]c(=S)n2-c2ccc(Cl)cc2)cc1 (stereo not drawn)	PRMT1 inh 27 | PRMT1 confirm inactive
COc1cccc(-n2c(=S)sc3c(=O)n(-c4ccccc4OC)c(=S)[nH]c32)c1	PRMT1 inh 82 | PRMT1 confirm inactive
O=C(NCC1CCCO1)c1cc(-c2ccco2)nc2ccccc12 (stereo not drawn)	PRMT1 inh 72.6 | PRMT1 confirm inactive
CCCCc1nnn2c1C1c3cc(-c4cccnc4)ccc3CCN1C(=O)C2 (stereo not drawn)	none (no result: HTRA1 inh)
CCCOc1ccc(N2C(=O)CC(NCCNc3ccc([N+](=O)[O-])cn3)C2=O)cc1 (stereo not drawn)	PRMT1 inh 32 | PRMT1 confirm inactive
CC1=NN(c2ccc(C)cc2C)C(=O)C1C(c1ccccc1O)C1C(=O)N(c2ccc(C)cc2C)N=C1C (stereo not drawn)	none
O=C(NCc1ccccc1)[C@H]1CCCN1C(=O)[C@H]1CCCN1C(=O)c1cccc(F)c1	none (no result: HTRA1 inh)
O=C1c2cccc3cccc(c23)C(=O)N1c1ccc(O)cc1	none
C/C(=C/c1c[n+](Cc2ccc3c(c2)OCO3)c(N)[nH]1)Cn1[nH]c(=O)n(-c2ccccc2)c1=O	none (no result: HTRA1 inh)
C[C@H](O)[C@@H]1CN2CCc3c([nH]c4ccccc34)[C@@H]2C[C@@H]1N(C)CC1CCCCC1	none (no result: HTRA1 inh)
CCc1ccnc(NS(=O)(=O)c2ccc3c(c2)CCO3)c1	none (no result: HTRA1 inh)
NS(=O)(=O)c1ccc(NC(=S)NC2CCCC2)cc1	PRMT1 inh 34 | PRMT1 confirm inactive
CCN1C(=O)N/C(=C/c2ccc(C)o2)C1=O	PRMT1 inh 55.5 | PRMT1 confirm inactive
CN(C)C(=O)c1ccc(SC(=S)NCc2ccccc2)cc1	PRMT1 inh 59 (no result: HTRA1 inh) | PRMT1 confirm 69
CC(Sc1nnc(C2CC2)n1C1CC1)C(=O)Nc1cccc(S(=O)(=O)N(C)C)c1 (stereo not drawn)	PRMT1 inh 37 | PRMT1 confirm inactive
N#C/C(=C/c1ccc(-c2ccc([N+](=O)[O-])cc2)o1)C(=O)Nc1nc(-c2cccs2)cs1	none
Cc1ccc(-c2cc(C(=O)OCC(=O)N(C)C3CCS(=O)(=O)C3)c3ccccc3n2)o1 (stereo not drawn)	none
CCNC(=O)N(C)[C@H]1C[C@H]2c3[nH]c4ccccc4c3CCN2C[C@H]1[C@H](C)O	none (no result: HTRA1 inh)
CCN1CCN(C(=S)c2ccc(Br)cc2)CC1	PRMT1 inh 36 | PRMT1 confirm 35
CCN(CC)c1ccc(/C=C(/C#N)c2nc3ccc(C)cc3[nH]2)c(OC(C)C)c1	PRMT1 inh 48 | PRMT1 confirm 53
O=C1NC(=Nc2ccccc2Cl)S/C1=C\c1ccc(C(=O)O)cc1	none
NS(=O)(=O)c1ccc(CCNC(=O)c2cc(-c3ccco3)nc3ccccc23)cc1	PRMT1 inh 51.3 | PRMT1 confirm inactive
C=Cc1ccc2c(c1)N(C)C(=C)S2	PRMT1 inh 81 | PRMT1 confirm 61
COc1ccc(N(CC(=O)NCCSCc2c(F)cccc2Cl)S(C)(=O)=O)cc1OC	none (no result: SIAE primary, rCAG RNA binder, PRMT1 inh, mABHD4 FP)
CCCNC(=O)C1(C)CCN(C(=O)c2ccc(OC(F)F)cc2)C1 (stereo not drawn)	none (no result: HTRA1 inh)
O=c1[nH]c(-c2ccccn2)nc2sc(-c3ccccc3)cc12	PRMT1 inh 33 | PRMT1 confirm inactive
CC(C)[C@H](NC(=O)OCc1ccccc1)C(=O)N[C@@H](Cc1ccccc1)C1(O)CN(C)C(C(=O)NCc2ccccn2)CO1 (stereo partly drawn)	none (no result: rCAG RNA binder, HTRA1 inh)
